Screening data from PubChem.
APP 5UTR inh: inhibitors of APP translation via 5'UTR reporter, primary screen, APP 5'UTR luciferase, SH-SY5Y cells | SH-SY5Y APP 5'UTR-luciferase reporter, luminescence | AID 1285, 2008 | inhibition, % at 2 µM | 190,000 compounds, 0.82% hits;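 active = inhibition above a set limit, derived from the sample mean plus 3 SD, cut at about 45% in these data; inconclusive = one replicate passes the limit while the other fails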
Jurkat NFkB inh: inhibitors of induced NF-kB luciferase reporter, primary screen, TCR NF-kB activation inhibitor project, cell-based, luminescence, uHTS | Jurkat, PMA/ionomycin-induced NF-kB luciferase reporter | inhibition, % at 4 µM | AID 435003, 2010 | 330,000 compounds, 0.53% hits; in the data active = inhibition above about 50%
697 NFkB inh: inhibitors of PMA/ionomycin-induced NF-kB reporter, 697 cells, primary screen, B-cell NF-kB inhibitor project, cell-based, luminescence, uHTS; inhibition, % at 4 µM; 330,000 compounds, 0.33% hits; AID 435022, 2010; 697 B-cell NF-kB luciferase reporter, 16 h; in the data active = inhibition above about 35%
Hep lipid drop: inhibitors of hepatocyte lipid droplet formation, primary screen, imaging, high-throughput imaging, BODIPY stain | AML12 mouse hepatocytes, oleate lipid droplets | inhibition, % at 6.5 µM | 240,000 compounds, 0.4% hits;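 active = lipid droplet intensity inhibited by at least 50%, with more than 500 cells counted; inconclusive = wells with under 300 cells, treated as cytotoxic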
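Test system: AML12 hepatocytes (mouse); reagent: oleate loading, 100 µM; dosing: one dose, 6.5 µM compound; incubation: overnight exposure; signal: fluorescence imaging, 20x objective, two fields per well; read-out basis: % inhibition of corrected integrated BODIPY droplet signal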
aSyn UTR inh: MLPCN primary screen, SNCA 5' untranslated region | alpha-synuclein 5'UTR reporter, inhibitor activity | inhibition, % (tested at 7.5 µM) | 300,000 compounds, 0.82% hits | AID 1813, 2009; in the data active = inhibition above about 60%; inconclusive = no clear call, values can overlap the other calls;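 note: H4 neuroglioblastoma cells stably carrying SNCA 5'UTR luciferase fusion; 0% = DMSO wells and 100% = positive control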
TAG inh: inhibitors of triacylglycerol accumulation, primary screen, cell-based, uHTS, fluorescence, H9c2; inhibition, % at 12.5 µM; 230,000 compounds, 0.66% hits; H9c2 cells, Nile Red lipid (TAG) fluorescence; cells loaded with 200 µM oleic acid; AID 651582, 2012;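 active = pattern-corrected inhibition of lipid staining of at least 50% with the nuclear-stain viability signal not falling by more than 50%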;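 note: 0% = DMSO wells and 100% = triacsin C control wells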
Jurkat NFkB conf: PMA/ionomycin-induced NF-kB reporter inhibitors, Jurkat retest, confirmation, T-cell NF-kB inhibitor project, cell-based, luminescence, single concentration | shares compounds with Jurkat NFkB inh | Jurkat NF-kB luciferase, 16 h | inhibition, % at 4 µM | 2,700 compounds, 27% hits;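 active = inhibition reaching about 45% at 4 µM in either replicate, limit read from the data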;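 note: plate controls were PMA/ionomycin stimulated DMSO wells for no effect and unstimulated DMSO wells for full effect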
* hit, by the source's call; ? = inconclusive; nt = no result shown. Compounds with a hit are over-represented: about 1.9% of the library has one in this group of screens.

SMILES | APP 5UTR inh | Jurkat NFkB inh | 697 NFkB inh | Hep lipid drop | aSyn UTR inh | TAG inh | Jurkat NFkB conf
Cc1cccc(/C=N/Nc2nncc3ccccc23)c1 | -208 | -168 | -181 | 8 | -25 | 14 | -101
COc1ccc(S(=O)(=O)Cc2ccc(C(=O)N3CCN(c4cccc(C)c4)C(C)C3)o2)cc1 (stereo unspecified) | nt | 61* | -49 | nt | 39 | 44 | 21
Cc1cc(C)nc(SCC(=O)Nc2ccnc3ccccc23)n1 | -5 | 64* | 23 | -8 | -24 | -42 | 65*
CCN(C(=O)Cn1nnc(-c2ccccc2)n1)C1CCS(=O)(=O)C1 (stereo unspecified) | nt | -3 | 4 | nt | 9 | 14 | nt
O=C(c1ccccc1)c1cnc(Nc2ccccc2Cl)s1 | -174 | -156 | -149 | nt | -96 | nt | -72
C/C(=C\C(=O)c1ccc(C)cc1)Nc1cccc(O)c1 | -157 | -186 | -188 | nt | -284 | nt | -7
O=C(COc1ccc2c(-c3ccccc3)cc(=O)oc2c1)Nc1cccnc1 | nt | 50* | -48 | -14 | 6 | nt | 48*
NS(=O)(=O)c1ccc(Sc2nc3ccccc3s2)c([N+](=O)[O-])c1 | nt | 98* | -30 | 5 | 67* | 6 | 89*
O=C(CN(C(=O)CNS(=O)(=O)c1ccccc1)c1ccc(F)cc1)NCc1ccco1 | nt | 10 | 16 | -2 | -4 | nt | nt
Cc1ccc(S(=O)(=O)Cc2ccc(C(=O)N3CCN(c4cccc(C)c4C)CC3)o2)cc1 | nt | 58* | -33 | -75 | 88* | 44 | 52*
C#Cc1ccc([C@@H]2C=C(C(=O)N3CCOCC3)O[C@H](OCc3ccc(CO)cc3)C2)cc1 | nt | 22 | 13 | nt | -18 | -14 | nt
CCCCCC(=O)N[C@@H](c1ccccc1)[C@@H](O)C(=O)O[C@H]1C[C@@]2(O)[C@@H](OC(=O)c3ccccc3)C3[C@](C)(C(=O)[C@H](OC(C)=O)C(=C1C)C2(C)C)[C@@H](O)C[C@H]1OC[C@@]31OC(C)=O (stereo partly specified) | nt | 72* | -7 | nt | 87* | nt | 56*
CCCNc1ncnc2c1cnn2-c1ccc(OC)cc1 | -193 | nt | nt | 31 | nt | nt | nt
O=C(CN1C(=O)NC2(CCCCC2)C1=O)N1CCN(c2ncccn2)CC1 | nt | 14 | 13 | nt | nt | -3 | nt
COc1ccc2[nH]c3c(c2c1)CCN1C(=O)C(CC(=O)NCCCN(C)C)C[C@H](C(=O)N2CCCCC2)[C@@]31CCc1ccccc1 (stereo partly specified) | nt | nt | 15 | nt | nt | 13 | nt
CC(C)CN(C(=O)COc1ccccc1C(=O)NCc1ccccc1)C1CCS(=O)(=O)C1 (stereo unspecified) | nt | nt | nt | nt | nt | 7 | nt
CC(=O)NCC(=O)NC1CCCc2c1cnn2-c1ccc(C(C)(C)C)cc1 (stereo unspecified) | nt | -1 | 3 | 12 | -1 | -12 | nt
N#Cc1ccc(-c2cccs2)nc1SCc1cccnc1 | nt | 66* | -37 | -11 | 90* | 53* | 37
COc1ccc(N(C)C2=NS(=O)(=O)c3ccccc32)cc1 | nt | 56* | -73 | 29 | -70 | 13 | 39
COc1ccc(NC(=S)NNC(=O)c2ccccc2OC(F)F)cc1 | 26 | 53* | -41 | 14 | -49 | nt | 27
COc1ccc2[nH]c3c(c2c1)CCNC3C1CC=C(C)CC1 (stereo unspecified) | 27 | 58* | 16 | -5 | 29 | 41 | -17
Cc1ccc(Nc2nc(N)nc(CCl)n2)c(C)c1 | nt | 90* | -152 | 6 | -45 | 80* | 4
COC(=O)c1ccc(C(=O)NC2CCCc3c2cnn3-c2ccc(C)c(C)c2)cc1 (stereo unspecified) | nt | 60* | -17 | -136 | 104* | 34 | 59*
O=C(Nc1ccc2ccccc2c1)c1cnccn1 | -157 | -184 | -220 | 0 | -129 | nt | -108
CC1=Nc2cc(C(=O)NCc3ccco3)ccc2Sc2ccc(C)cc21 | 96* | 51* | 7 | ? | 101* | nt | 18
SMILES | APP 5UTR inh | Jurkat NFkB inh | 697 NFkB inh | Hep lipid drop | aSyn UTR inh | TAG inh | Jurkat NFkB conf
Cc1ccc(OCc2cc(C(=O)N(C)C3CCCc4ccccc43)no2)cc1C (stereo unspecified) | nt | nt | nt | nt | nt | -9 | nt
CC1(C(=O)NS(=O)(=O)C2CC2)CCN(C(=O)c2ccccc2F)C1 (stereo unspecified) | nt | nt | nt | nt | nt | 6 | nt
CCC1(c2ccccc2)NC(=O)N(CC(=O)NC2(C#N)CCCCC2)C1=O (stereo unspecified) | nt | -6 | -1 | nt | 5 | 5 | nt
COc1ccc(-c2nnc(SCc3ccccc3F)o2)cc1 | -157 | -161 | -204 | 14 | -163 | -33 | -87
COc1ccc(/C=N/N(C)C2=NS(=O)(=O)c3ccccc32)cc1 | nt | 25 | 6 | nt | -1 | nt | nt
CCn1ncc(C2=NOC(C(=O)NCc3ccccc3)C2)c1C (stereo unspecified) | 72* | 74* | 18 | -96 | 26 | nt | 46
COc1ccc([C@H]2N[C@]3(CCCN(Cc4ccc(C(F)(F)F)cc4)C3=O)[C@H]3C(=O)N(C)C(=O)[C@@H]23)cc1 | nt | nt | nt | nt | nt | -5 | nt
Cc1cccc(NC(=O)/C=C/c2cccs2)n1 | -170 | -167 | -159 | nt | -108 | nt | -67
CC(=O)Nc1cccc(C(=O)NN2C(=O)NC3(CCC(C)CC3)C2=O)c1 (stereo unspecified) | nt | nt | nt | nt | nt | 7 | nt
CC(C)c1ccc(-n2cnn(-c3ncccc3[N+](=O)[O-])c2=O)cc1 | -140 | -204 | -155 | 1 | -27 | -9 | -126
CC1=C/C(=N\OS(=O)(=O)c2ccccc2)C(C)=CC1=O | 95* | 51* | -13 | -77 | nt | 18 | 28
Cc1ccc2nc(/C(C#N)=C\c3ccc([N+](=O)[O-])o3)[nH]c2c1 | 6 | 59* | -55 | nt | -24 | nt | 16
COc1cc(C2C(C#N)=C(N)Oc3cc(O)ccc32)cc(OC)c1OC (stereo unspecified) | 94* | 53* | -18 | nt | 58 | nt | 10
CCOc1ccccc1NC(=O)CSc1nc2ccccc2nc1N1CCCC1 | nt | 8 | -3 | 8 | -13 | 18 | nt
COC(=O)c1ccc(C(=O)NC2CCCc3c2cnn3-c2cc(F)cc(F)c2)nc1 (stereo unspecified) | nt | 52* | -71 | -4 | -9 | nt | 32
COc1ccc(-n2nnnc2-c2ccccc2)cc1 | 89* | 53* | -77 | 12 | 19 | nt | 58*
CC1=CN2C(=N)/C(=C/c3ccco3)C(=O)N=C2S1 | -136 | -115 | -152 | 28 | -219 | nt | nt
O=C(CCCc1ccccc1)NC1CC1 | 1 | 13 | -8 | 19 | 6 | 12 | nt
Cc1[nH]c2ccccc2c1/C=N/NC(=O)c1cc(-c2ccccc2)n[nH]1 | nt | -2 | 6 | 11 | 26 | 0 | nt
CSC1=C(C#N)C(c2ccccc2Cl)C2=C(N1)c1ccccc1C2=O (stereo unspecified) | -11 | -11 | 12 | nt | 7 | 33 | nt
